AC50 and activity change, negative = inhibition data for 13 compounds are collected here from PubChem BioAssay AID624290 (Broad Institute, 2012).

Active and inactive are the calls of the source.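 Rule for the calls: active = compounds dimming the MITF-driven luciferase signal, with fitted AC50 at most twice the top tested dose; inconclusive = flat curves with moderate signal drop, or poor-quality fits; inactive = the rest.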

The subject of one experiment is SK-MEL-5 TRPM1-promoter luciferase reporter, 24 h. Put plainly: decrease of TRPM1 reporter luminescence in SK-MEL-5 – cell-based, dry powder samples, set 2, MITF inhibitor project, dose response (AID 624290).
Conditions: not given
The essentials: (§1)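 material = SK-MEL-5 TRPM1-promoter luciferase reporter cells | timing = compound pinned one day after plating, 24 h exposure at 37 °C | signal = luciferase luminescence with SteadyGlo reagent, 5 min room-temperature incubation | evaluation = luminescence change reflecting TRPM1 promoter activity, decrease as inhibition | benchmarks = parthenolide as positive control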
As to `C=CCNC1=C(N2CCCCC2)C(=O)c2ccccc2C1=O`, the AC50 was 0.614 µM.

With `CN1CCN(C2=C(NS(=O)(=O)c3ccc(Br)cc3)C(=O)c3ccccc3C2=O)CC1`, the AC50 is 1.59 µM.

In the case of `O=C1C(Nc2ccccc2)=C(N2CCSCC2)C(=O)c2ccccc21`, the AC50 was 11.9 µM.

For the compound `COc1ccc(C2=C(NC(=O)c3cccc(OC)c3)C(=O)c3ccccc3C2=O)cc1`, the AC50 was 7.97 µM.

On to `COc1ccc(C2=C(N)C(=O)c3ccccc3C2=O)cc1`, for which the AC50 is 35.1 µM.

`O=C(NC1=C(c2ccccc2)C(=O)c2ccccc2C1=O)c1ccc(Br)cc1`: the AC50 was 9.43 µM.

In the case of `COc1ccc(C2=C(NC(=O)c3ccc(Cl)cc3)C(=O)c3ccccc3C2=O)cc1`, the AC50 was 12.2 µM.

`CN1CCN(C2=C(NS(=O)(=O)c3ccccc3)C(=O)c3ccccc3C2=O)CC1`: the AC50 was 0.984 µM.

In the case of `C=CCNC1=C(Nc2ccccc2)C(=O)c2ccccc2C1=O`, the AC50 was 8.22 µM.

Take `CC(=O)NC1=C(c2ccc(Cl)cc2)C(=O)c2ccccc2C1=O`: the AC50 is 4.56 µM.

For the compound `C=CCNC1=C(N(C)C(C)=O)C(=O)c2ccccc2C1=O`, the AC50 was 0.0779 µM.

As for `O=C1C(Nc2ccccc2)=C(N2CCCCC2)C(=O)c2ccccc21`, the AC50 was 9.81 µM.

Test system in another experiment: not listed separately
The experiment is described as above. As to conditions: SK-MEL-5 TRPM1-promoter luciferase reporter, 24 h; at 35 µM (top of the series). The essentials:
as §1
(In general: A reporter such as luciferase makes a cellular process visible.)
Regarding `O=C(NC1=C(N2CCCCC2)C(=O)c2ccccc2C1=O)c1ccc(Br)cc1`, the activity change, negative = inhibition was -0.221% (inactive).

What is called AC50 is the concentration at which the activity in the assay is half-maximal.
